# Compound activity: PubChem, several laboratories
# 14-3-3 Bad inh: disrupts binding of bovine 14-3-3 zeta to phospho-Bad peptide; AID 781; P63103; TR-FRET 14-3-3zeta/Dy647-pBad peptide displacement, 1 h; 0.71% of 220,000 active; inhibition, % at 21.7 µM;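 active means inhibition above about 70%, limit read from the data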
# Target sequence (P63103 whole entry, looked up): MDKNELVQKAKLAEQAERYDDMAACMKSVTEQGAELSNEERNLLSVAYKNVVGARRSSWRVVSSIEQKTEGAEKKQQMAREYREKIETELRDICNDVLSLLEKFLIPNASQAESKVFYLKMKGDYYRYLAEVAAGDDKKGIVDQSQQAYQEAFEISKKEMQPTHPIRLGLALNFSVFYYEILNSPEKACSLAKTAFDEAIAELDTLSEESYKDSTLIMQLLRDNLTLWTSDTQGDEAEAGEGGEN
# Mcl-1 Bim block: inhibitors of Bim-Mcl-1 interaction, human; 0.1% of 190,000 active; inhibition, % at 10 µM; AID 1009; Bead-based flow cytometry, Bim peptide-Mcl-1 binding; in the data active means inhibition above about 40%
# Target sequence (Q07820 whole entry, looked up): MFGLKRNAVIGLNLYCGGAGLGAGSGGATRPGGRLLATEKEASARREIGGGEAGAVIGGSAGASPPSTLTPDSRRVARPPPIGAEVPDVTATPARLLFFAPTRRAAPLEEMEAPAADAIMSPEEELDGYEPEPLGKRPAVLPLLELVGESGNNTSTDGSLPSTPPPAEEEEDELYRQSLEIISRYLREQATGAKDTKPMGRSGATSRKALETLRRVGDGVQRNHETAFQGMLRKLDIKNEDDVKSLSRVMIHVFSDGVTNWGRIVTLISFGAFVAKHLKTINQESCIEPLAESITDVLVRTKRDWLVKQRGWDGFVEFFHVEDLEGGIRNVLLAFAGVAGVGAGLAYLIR
# Mcl1 Noxa PPI: Mcl-1/Noxa interaction inhibition; Q07820; TR-FRET Mcl-1/Noxa peptide binding, 2 h; inhibition, % at 21.7 µM; 1.5% of 220,000 active; AID 1022;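 active means compounds that cut the protein-peptide binding signal by more than 50% relative to plate controls in a single-dose test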;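 further: His-tagged Mcl-1 with rhodamine Noxa BH3 peptide and terbium anti-His antibody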
# Mcl1 Bid PPI: disrupts binding of human Mcl-1 to Bid peptide; Q07820; TR-FRET Mcl-1/Bid-Dy647 peptide binding, 1536-well; inhibition, % at 21.7 µM; 0.97% of 220,000 active;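 active means compounds that cut the binding signal by more than half at the single screening dose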;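 further: His-tagged Mcl-1 with europium anti-His antibody binding Bid BH3 peptide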
# Biofilm kill mix: mixture kills Candida albicans biofilm cells | 0.02% of 120,000 active | C. albicans biofilm persisters + clotrimazole, fluorescence viability; primary screen in compound mixtures of four per well | AID 1242 | inhibition, % at 7.6 µM;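 active means inhibition above 30.3% in the primary screen of four-compound pools, then above 30% when the compound was retested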;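 further: compounds exposed to preformed 24 h biofilms for 48 h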
#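 Incubation: 24 h biofilm formation, then 48 h compound exposure, 37 °C | Material: C. albicans biofilms | Buffer or medium: RPMI/MOPS medium, pH 7.0 | Measured by: 2-h Alamar Blue fluorescence, 535/590 nm excitation/emission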
# Hck Nef HTS: blocks Nef-activated human Hck kinase. P08631. 0.68% of 220,000 active. Recombinant Hck-YEEI plus Nef, Z-Lyte FRET kinase assay. inhibition, % at 20 µM;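 active means Hck-Nef kinase inhibition above about 50%, limit read from the data; inactive means inhibition below that limit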
# Numbers stand for hits; 0 = inactive; - = no result shown. An excerpt weighted towards active compounds, which were near 3.2% of everything screened.
SMILES,14-3-3 Bad inh,Mcl-1 Bim block,Mcl1 Noxa PPI,Mcl1 Bid PPI,Biofilm kill mix,Hck Nef HTS
COc1ccc(CNC(=O)c2cc3c(=O)n4ccccc4nc3n(Cc3cccnc3)c2=N)cc1,0,0,59,0,-,0
CCCCCCOC(=O)C(C#N)c1nc2ccccc2nc1N1CCCCC1 (stereo not drawn),0,0,0,0,-,0
O=Nc1c(-c2cccc([N+](=O)[O-])c2)nc2ncccn12,0,-,55,0,0,0
CCN(CC)C(=O)c1c(C)[nH]c(=S)c(C#N)c1-c1ccco1,0,0,59,0,0,0
Fc1ccc(Cn2nnnc2CN2CCN(C3CCCC3)CC2)cc1,78,0,0,0,-,0
O=c1c2ccccc2oc2nc(-c3ccco3)n(Cc3ccccc3)c(=O)c12,0,0,0,0,-,0
O=C(NCc1cccs1)c1cc(-c2ccncc2)nc2ccc(Br)cc12,0,0,0,0,0,0
NNc1nc2c(-c3ccc(Cl)cc3)nnn2c2ccccc12,0,0,67.8,0,0,0
Cc1[nH]c2ccccc2c1/C=N/NC(=O)c1cccc([N+](=O)[O-])c1,0,0,0,0,0,0
CN(C)C=NC(=O)c1cc(C(=O)c2ccc(C(C)(C)C)cc2)c[nH]1,0,0,0,0,0,0
Cc1ccc(/C=C2\SC(=S)N(C3CCS(=O)(=O)C3)C2=O)o1 (stereo not drawn),0,0,0,0,0,0
COc1ccc(N2CCN(CC(O)COc3ccc4c(c3)CCC4)CC2)cc1 (stereo not drawn),0,0,0,0,-,0
CCOC(=O)C(C(C)=O)C(c1ccc(OCCC(C)C)cc1)C(C(C)=O)C(=O)OCC (stereo not drawn),0,0,0,0,0,0
Cc1ccccc1-c1cc(C(=O)Nc2sc(C)c(C)c2C(N)=O)c2ccccc2n1,0,0,0,0,-,0
C=CCn1c(SCC(=O)Nc2sccc2C(N)=O)nc2ccc(Cl)cc2c1=O,0,0,0,60.8,-,0
CC(On1nnc2ccccc21)C(=O)N1CCN(Cc2ccccc2)CC1 (stereo not drawn),0,0,0,0,0,0
CC(C)(C)N1C(=O)c2ccc(C(=O)O)cc2C1=O,0,0,0,0,-,0
Cc1sc2nc(SCC(=O)N(CCO)CCO)n(C3CCCCC3)c(=O)c2c1C,0,0,0,0,-,0
CCCCC(=O)OCC(=O)Nc1cccc(S(=O)(=O)NC2=NCCCCC2)c1,0,0,0,0,0,0
O=C(c1ccncc1)N1CCN(C2CCC(c3ccccc3)CC2)CC1 (stereo not drawn),0,-,0,0,0,0
COc1ccc(Cn2c(=O)[nH]c3cc(C(=O)NCc4ccc5c(c4)OCO5)ccc3c2=O)cc1,0,0,0,56,-,0
N#CC1=C2C=CC=CN2CC1=O,0,0,0,0,-,0
O=C(c1cnccn1)N1CCc2ccccc2C1,93,0,0,0,0,0
O=c1c(Cl)c(Cl)cnn1Cc1nnc(-c2ccccc2Br)o1,0,0,0,0,0,0
CCN1CCN(C(c2cccs2)C(C)NC(=O)c2cccc(OC)c2OC)CC1 (stereo not drawn),0,0,52,0,-,0
SMILES,14-3-3 Bad inh,Mcl-1 Bim block,Mcl1 Noxa PPI,Mcl1 Bid PPI,Biofilm kill mix,Hck Nef HTS
Cc1nnc2ccc(-c3ccc(NS(C)(=O)=O)cc3)nn12,0,0,0,0,0,0
CC(C)c1nnc(NC(=O)C2CCCN2C(=O)Nc2ccccc2F)s1 (stereo not drawn),0,0,0,0,0,0
CCCn1c(=N)c(C(=O)NC2CCCC2)cc2c(=O)n3cccc(C)c3nc21,0,0,0,0,0,187.3
O=C(N/N=C/C(Br)=C\c1ccccc1)c1cccs1,0,-,0,0,0,0
CCOC(=O)c1c(CSc2ccc(C)cc2)n(C)c2cc(Br)c(O)c(CN(C)C)c12,0,0,86,0,0,0
COc1ccc(NC(=S)NNc2ccc(S(=O)(=O)Nc3ccccc3C(=O)O)cc2[N+](=O)[O-])cc1,0,-,88,73,0,0
Cn1c(=O)n(C)c2cc(S(=O)(=O)N3CCOCC3)ccc21,0,0,0,0,-,0
CCOC(=O)c1c(C)oc2c1c(CN1CCN(CCO)CC1)c(O)c1ccccc12,0,0,95,56,0,0
COc1ccc2c(c1O)Cc1ccccc1C2=O,0,0,51.6,0,0,0
C=C(C)C(=O)Nc1cccc(C2=NOC3(C2)C[C@@H](C(N)=O)N(C(=O)c2ccc(OC)cc2)C3)c1 (stereo partly drawn),0,-,69,0,0,0
CC(=O)OCCNc1cc(Sc2nc3ccccc3[nH]2)c2nonc2c1[N+](=O)[O-],0,0,61.0,0,0,0
COC(=O)Cc1nnc(Nc2cccc(C)c2)c2ccccc12,0,-,0,0,0,0
Oc1ccccc1/C=N/N1CCCCC1,0,0,0,0,0,0
CCN(CCO)c1ccc(-n2c(N)c(C(=O)OC)c3nc4ccccc4nc32)cc1,87,0,52,0,-,0
Cc1cc(NC(=O)C(=O)NCc2cccc(Cl)c2)no1,0,-,0,0,0,0
C/C=C/c1ccc(OCCCNC(C)CC)c(OC)c1 (stereo not drawn),0,0,0,59,-,0
O=C(c1cc(=O)c2ccccc2o1)N1CCN(c2ccccc2F)CC1,0,41,0,0,0,0
COc1ccc(NC(=S)NC(=O)/C=C/c2ccco2)cc1,0,0,0,0,0,0
CCOC(=O)c1c(CSc2ccccc2)n(C)c2cc(Br)c(O)c(CN(C)C)c12,0,-,0,0,0,0
O=C(N/N=C/c1ccncc1)c1cccc(NC(=O)c2ccccc2Cl)c1,0,42.0,0,0,0,0
CC1=NN(C(=O)c2cc(C)nn2C)C(O)(C(F)(F)F)C1 (stereo not drawn),0,0,0,0,0,0
C=C(C)C(=O)Nc1cccc(C2=NOC3(C2)C[C@@H](C(N)=O)N(C(=O)c2cc([N+](=O)[O-])cc([N+](=O)[O-])c2)C3)c1 (stereo partly drawn),0,-,0,0,0,0
N#C/C(=C\c1ccc(-c2ccccc2[N+](=O)[O-])o1)C(=O)N1CCOCC1,0,0,0,0,0,0
CC1=C(CCN2CCN(C(C)C)C(CCO)C2)C(C)(C)CCC1 (stereo not drawn),0,0,0,0,0,0
CC12CCC(c3c1nc1ccccc1[n+]3[O-])C2(C)C (stereo not drawn),0,0,0,0,0,0
SMILES,14-3-3 Bad inh,Mcl-1 Bim block,Mcl1 Noxa PPI,Mcl1 Bid PPI,Biofilm kill mix,Hck Nef HTS
CCc1nnc(NC(=O)c2ccc3ncsc3c2)s1,0,-,0,56.1,0,0
CC(C)Cc1c2c([nH]c(=S)c1C#N)CCCC2,0,0,51,0,0,0
Clc1nc(-c2cccnc2)nc2scc(-c3ccccc3)c12,0,0,0,0,0,0
CCOc1ccccc1CNc1ccc(O)cc1,0,0,72.3,0,0,0
NC(N)=NS(=O)(=O)c1ccc(NC(=S)NC(=O)c2sc3ccccc3c2Cl)cc1,76,0,0,82,0,0
Cc1nc(=O)c(-c2ccccc2)c(C)n1CCCO,90,0,0,0,-,0
CC1=NN(c2cccc(C(=O)O)c2)C(=O)/C1=C\C=C\c1ccco1,0,0,98,0,0,0
CCOCCCNC(=O)C(NC(=O)c1ccc(NC(C)=O)cc1)c1ccccc1 (stereo not drawn),73,0,0,0,0,0
